Reference: article PMC5892780 (RMD Open, 2018)

Columns and labels:
[1] = test system: adults with gout; assay: Serum urate; type: in vivo, human
In short: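 Gout patients were dosed orally once daily after a standardised breakfast, 7 days per treatment period. Serum was sampled at screening, baseline (day –1) and weekly for 4 weeks, within 30 min predose and at preset intervals up to 24 h postdose. Emax is the maximum percent change from baseline. A mixed-effects model used treatment and period as fixed effects, subject as random effect and baseline as covariate; data were pooled across cohorts.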

[2] = test system: adults with gout; assay: Urinary uric acid pharmacodynamics; type: in vivo, human
In short: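 Total-catch urine was collected on day –1, then weekly for 4 weeks, in 1 h up to 2 or 10 h intervals. On collection days subjects drank 240 mL water on waking, 240 mL with the dose, ~160 mL/h for 12 h and 240 mL at 22 h. ReUR, AeUR, CLUR and FEUA were derived per time point per 24-h collection. Analysis used a mixed-effects model with baseline covariate.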

[3] = test system: adults with gout; assay: Urinary xanthine and hypoxanthine excretion; type: in vivo, human; conditions: febuxostat 40 mg alone; urine
In short: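 Urine from gout patients on once-daily oral treatment (total catch, day –1 and weekly for 4 weeks, with a fixed water-loading schedule) was assayed for xanthine and hypoxanthine by LC/MS/MS. Assay performance was monitored with quality control samples prepared in blank matrix. These analytes served as a marker of the functional activity of the 40 mg partner-drug dose.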

[4] = Plasma PK of febuxostat alone or in the presence of verinurad; type: in vivo, human; conditions: for GMR AUC0-24 / GMR Cmax: GMR (90% CI)
In short: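 Adults with gout took the test compounds orally once daily, about 30 min after a standardised breakfast (approximately 650 kcal, 35% fat), in 7-day treatment periods. Blood was drawn weekly for 4 weeks, within 30 min predose and at intervals up to 24 h postdose. Plasma was separated by centrifugation, extracted by protein precipitation and analysed by LC/MS/MS. Cmax and AUC0-24 were compared by mixed-effects model (treatment fixed, subject random).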

[5] = test system: adults with gout; assay: Safety assessment; type: in vivo, human; conditions: febuxostat 80 mg-alone group
In short: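 Subjects (sUA ≥8 mg/dL, creatinine clearance ≥60 mL/min) received colchicine 0.6 mg flare prophylaxis. Once-daily oral dosing with the test compounds was given after a standardised breakfast. Safety was monitored throughout and at day 42 (±2) follow-up: AEs coded by MedDRA V.17.0, clinical laboratory tests, vital signs, ECGs and physical examinations.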

[6] = Plasma and urine PK of verinurad in the presence of febuxostat; type: in vivo, human; conditions: for Tmax: human, plasma, oral; for fe0-24: urine, geometric mean (95% CI)
[7] = test system: humans; conditions: doses as low as 2.5 mg; cited from earlier work
[8] = test system: patients with gout; conditions: lesinurad 400 mg vs lesinurad 200 mg plus febuxostat or febuxostat alone; cited from earlier work
[9] = febuxostat 40 mg + verinurad 2.5 mg vs febuxostat alone
[10] = febuxostat 40 mg + verinurad 5 mg vs febuxostat alone
[11] = febuxostat 40 mg + verinurad 20 mg vs febuxostat alone
[12] = febuxostat 80 mg + verinurad 2.5 mg vs febuxostat alone
[13] = febuxostat 80 mg + verinurad 5 mg vs febuxostat alone
[14] = febuxostat 80 mg + verinurad 10 mg vs febuxostat alone
[15] = febuxostat 80 mg + verinurad 15 mg vs febuxostat alone

In the case of `Cc1nc(-c2ccc(OCC(C)C)c(C#N)c2)sc1C(=O)O` [febuxostat], the “Emax, maximum percent decrease in sUA from baseline” value ([1]; febuxostat 40 mg alone) is reported as 42%, the “Emax, maximum percent decrease in sUA from baseline” value ([1]; febuxostat 80 mg alone) is reported as 55% and the “Mean maximum urinary uric acid excretion rate (ReUR) compared with baseline” value ([2]; febuxostat 40 and 80 mg alone) is reported as “reduced below baseline”. The “Influence on FEUA” value ([2]; febuxostat 40 or 80 mg administered alone) was “did not influence”, the “Influence on CLUR” value ([2]; febuxostat 40 or 80 mg administered alone, data not shown) was “did not influence” and the “Increase in mean excretion of hypoxanthine” value [3] was 527%. For the same molecule, the “Increase in mean excretion of xanthine” value [3] was 1965%, the “GMR AUC0-24” value [4, 9] was 94.2 (88.1 to 101) % and the “GMR Cmax” value [4, 9] was 91.2 (69.3 to 120) %. The “GMR AUC0-24” value [4, 10] was 92.4 (89.0 to 95.8) %, the “GMR Cmax” value [4, 10] was 85.6 (75.7 to 96.7) % and the “GMR AUC0-24” value [4, 11] was 94.1 (89.4 to 99.0) %. For the same molecule, the “GMR Cmax” value [4, 11] was 114 (92.0 to 141) %, the “GMR AUC0-24” value [4, 12] was 98.6 (94.5 to 103) % and the “GMR Cmax” value [4, 12] was 146 (130 to 165) %. The “GMR AUC0-24” value [4, 13] was 89.3 (82.8 to 96.3) %, the “GMR Cmax” value [4, 13] was 89.9 (68.8 to 117) % and the “GMR AUC0-24” value [4, 14] was 94.2 (90.7 to 97.9) %. For the same molecule, the “GMR Cmax” value [4, 14] was 101 (87.9 to 116) %, the “GMR AUC0-24” value [4, 15] was 92.9 (84.1 to 103) % and the “GMR Cmax” value [4, 15] was 123 (88.3 to 173) %. The “Febuxostat exposures alone vs in combination with verinurad” value ([4]; febuxostat 40 or 80 mg) was “equivalence” and the “TEAE of severe intensity” value [5] was “a severe case of hypertriglyceridaemia”.

`CC(C)(Sc1ccncc1-c1ccc(C#N)c2ccccc12)C(=O)O` [verinurad] showed a Tmax ([6]; Median Tmax of verinurad, range over verinurad 2.5-20 mg with febuxostat 40 or 80 mg) of 2.5 to 4 h, a Tmax ([6]; Tmax, verinurad 2.5 mg + febuxostat 40 mg, median (range)) of 3.5 h and a Tmax ([6]; Tmax, verinurad 2.5 mg + febuxostat 80 mg, median (range)) of 2.5 h. The Tmax ([6]; Tmax, verinurad 5 mg + febuxostat 40 mg, median (range)) was 3.5 h, the Tmax ([6]; Tmax, verinurad 5 mg + febuxostat 80 mg, median (range)) was 4 h and the Tmax ([6]; Tmax, verinurad 10 mg + febuxostat 40 mg, median (range)) was 3 h. For the same molecule, the Tmax ([6]; Tmax, verinurad 10 mg + febuxostat 80 mg, median (range)) was 3 h, the Tmax ([6]; Tmax, verinurad 15 mg + febuxostat 40 mg, median (range)) was 3 h and the Tmax ([6]; Tmax, verinurad 20 mg + febuxostat 40 mg, median (range)) was 3 h. The fe0-24 ([6]; verinurad 2.5 mg + febuxostat 40 mg) was 0.661 (0.437 to 1.00) %, the fe0-24 ([6]; verinurad 2.5 mg + febuxostat 80 mg) was 0.622 (0.347 to 1.11) % and the “Verinurad Ae0-24 (amount excreted unchanged in urine)” value ([6]; verinurad 2.5 mg with febuxostat 80 mg) was 15.5 µg. The fe0-24 ([6]; verinurad 5 mg + febuxostat 40 mg) was 0.657 (0.444 to 0.970) %, the fe0-24 ([6]; verinurad 5 mg + febuxostat 80 mg) was 0.640 (0.392 to 1.05) % and the fe0-24 ([6]; verinurad 10 mg + febuxostat 40 mg) was 0.810 (0.622 to 1.05) %. The fe0-24 ([6]; verinurad 10 mg + febuxostat 80 mg) was 1.03 (0.710 to 1.49) %, the fe0-24 ([6]; verinurad 15 mg + febuxostat 40 mg) was 0.692 (0.561 to 0.853) % and the fe0-24 ([6]; verinurad 15 mg + febuxostat 80 mg) was 0.816 (0.493 to 1.35) %. The fe0-24 ([6]; verinurad 20 mg + febuxostat 40 mg) was 0.717 (0.542 to 0.949) %, the “Verinurad Ae0-24 (amount excreted unchanged in urine)” value ([6]; verinurad 20 mg with febuxostat 40 mg) was 143 µg and the “sUA lowering in humans” value [7] was “significant sUA lowering”.

For `O=C(O)CSc1nnc(Br)n1-c1ccc(C2CC2)c2ccccc12` [lesinurad], the “Rates of renal adverse effects” value [8] is listed as “increased rates of renal adverse effects”.
